Bioassay records as filed in PubChem.
Rows were chosen to be rich in hits. Some 2.5% of all compounds tested hit in one or more screens of this group.
SENP1 inh – inhibitors of human SENP1 SUMO protease catalytic domain | recombinant SENP1 catalytic domain, CyPet-SUMO1-YPet FRET cleavage | inhibition, % at 10 µM | actives 0.21% (n = 360,000) | AID 624204;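 active = inhibition at least 30% at 10 µM, raw YFP signal under a set limit, fluorescence ratio 0.5 to 1.5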
Target sequence (Q9P0U3 419-644 limits assumed): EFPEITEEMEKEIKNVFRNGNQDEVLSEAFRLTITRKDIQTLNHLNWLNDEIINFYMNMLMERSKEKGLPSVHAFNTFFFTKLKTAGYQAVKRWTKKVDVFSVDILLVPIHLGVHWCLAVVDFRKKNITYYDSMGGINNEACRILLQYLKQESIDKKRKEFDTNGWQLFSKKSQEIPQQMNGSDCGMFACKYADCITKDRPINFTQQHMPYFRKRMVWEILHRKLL
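Test system: human SENP1 catalytic domain; medium: Tris pH 8 buffer plus EDTA, NaCl, BME, BSA, NP40, catalase; incubation: 50 min reaction at room temperature; technique: FRET, CFP and YFP emission; controls: no-enzyme low control and enzyme-plus-DMSO high control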
SENP8 block-1 – blocks human SENP8 cleavage of Nedd8 substrate | inhibition, % at 20 µM | recombinant SENP8, Nedd8 substrate fluorescence | actives 0.64% (n = 360,000) | Q96LD8; in the data active = inhibition mostly above about 40%, no sharp cut-off; inactive = mostly below about 27%
Target sequence (Q96LD8 whole entry, looked up): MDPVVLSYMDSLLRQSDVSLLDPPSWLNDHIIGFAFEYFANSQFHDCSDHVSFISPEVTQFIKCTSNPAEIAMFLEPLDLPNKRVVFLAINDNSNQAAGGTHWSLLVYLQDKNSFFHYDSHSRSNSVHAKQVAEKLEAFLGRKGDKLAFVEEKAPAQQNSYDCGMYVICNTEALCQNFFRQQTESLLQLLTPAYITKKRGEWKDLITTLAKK
SENP8 block-2 – inhibitors of human SENP8 protease | actives 1.2% (n = 330,000) | purified SENP8, Z-RLRGG-aminoluciferin cleavage, luminescence | inhibition, % at 10 µM; in the data active = inhibition above about 50%
SENP6 block – blocks the human protease SENP6; Recombinant SENP6 catalytic domain, aminoluciferin luminescence; inhibition, % at 10 µM; actives 1.8% (n = 330,000); AID 2599;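 active = inhibition above about 50% at the single tested dose, limit read from the data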
SENP7 block – SENP7 protease inhibition; Q9BQF6; recombinant SENP7, Z-RLRGG-aminoluciferin luminescence, 40 min; inhibition, % at 5 µM; actives 1.5% (n = 330,000); AID 434973;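 active = inhibition above about 50% at the single test dose, limit read from the data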
SENP8 conf – confirmation of human SENP8 protease inhibitors. actives 40% (n = 6,200). Recombinant SENP8, Z-RLRGG-aminoluciferin luminescence, 60 min. inhibition, % at 12.5 µM. shares compounds with SENP7 block. AID 488912;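 active = mean inhibition across replicates above about 50%, limit read from the data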
SENP6 conf – confirmation of human SENP6 protease inhibitors; shares compounds with SENP7 block; recombinant SENP6, Z-RLRGG-aminoluciferin luminescence; inhibition, % at 12.5 µM; actives 58% (n = 6,200); AID 488915
SENP7 conf – human SENP7 inhibition, confirmed | shares compounds with SENP7 block | inhibition, % at 12.5 µM | recombinant SENP7, Z-RLRGG-aminoluciferin luminescence, 40 min | actives 69% (n = 6,200)
Casp3 SENP sel – inhibits human caspase-3 in SENP selectivity test; purified caspase-3, Z-DEVD-aminoluciferin luminescence, 60 min; inhibition, % at 12.5 µM; actives 60% (n = 6,200); shares compounds with SENP7 block;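 active = mean inhibition above about 50%, limit read from the data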
Target sequence (P42574 28-227 limits assumed): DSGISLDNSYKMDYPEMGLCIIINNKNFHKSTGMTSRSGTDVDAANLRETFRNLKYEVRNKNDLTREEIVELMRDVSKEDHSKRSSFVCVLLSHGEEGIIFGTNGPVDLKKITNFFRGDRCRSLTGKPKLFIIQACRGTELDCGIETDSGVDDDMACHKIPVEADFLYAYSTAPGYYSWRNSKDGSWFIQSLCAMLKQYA
Luc interf – luminescence interference (SENP counter-screen) | shares compounds with SENP7 block | Pre-incubated SENP8/Z-RLRGG-aminoluciferin, luciferase luminescence interference | inhibition, % at 12.5 µM | actives 39% (n = 6,200) | AID 488919;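 active = mean inhibition above about 50% when retested at one dose, limit read from the data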
Large screens that a line does not name were inactive (follow-up assays come after a bar, where shown).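 Rule for the calls, unless noted: active = mean inhibition above about 50% in the one-dose retest (limit read from the data); inactive = the rest.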

Cc1nn2cc(-c3cccc(Cl)c3)cnc2c1Br	SENP7 block 80.5 | SENP8 conf inactive | SENP6 conf inactive | SENP7 conf inactive | Casp3 SENP sel inactive | Luc interf inactive
Cn1c(=O)[nH]c2nnc(-c3ccc(Cl)c(Cl)c3)nc2c1=O	SENP8 block-2 97.1, SENP6 block 96.4, SENP7 block 97.4 | SENP8 conf 56.1 | SENP6 conf 80.0 | SENP7 conf 53.4 | Casp3 SENP sel 90.8 | Luc interf inactive
O=C(Nc1ccc2ccccc2c1)c1cnccn1	SENP6 block 65.3, SENP7 block 74.7 | SENP8 conf 52.3 | SENP6 conf 73.3 | SENP7 conf 91.8 | Casp3 SENP sel 81.5 | Luc interf inactive
N#Cc1ccsc1NC(=O)COC(=O)c1ccc2ccccc2c1	SENP8 block-2 84, SENP6 block 91, SENP7 block 86 | SENP8 conf inactive | SENP6 conf 67 | SENP7 conf 100 | Casp3 SENP sel 80 | Luc interf inactive
CCc1ccc(C(=O)COC(=O)c2cccnc2Cl)cc1	SENP8 block-2 87.5, SENP6 block 93.0, SENP7 block 93.8 | SENP8 conf 90.1 | SENP6 conf 90.1 | SENP7 conf 100.1 | Casp3 SENP sel 93.0 | Luc interf 87.9
CN(C)C(=O)CSc1nc(-c2cccs2)c(-c2cccs2)[nH]1	none
O=C(COC(=O)c1ccc([N+](=O)[O-])s1)Nc1ncc(C(F)(F)F)cc1Cl	SENP6 block 71 | SENP8 conf inactive | SENP6 conf 84 | SENP7 conf inactive | Casp3 SENP sel inactive | Luc interf inactive
COc1ncccc1-c1nnn(-c2ccc(Cl)c(Cl)c2)n1	none
CCC(CO)Oc1cc(NC(=O)Cc2ccccc2)c2ncn(C(C)C)c2c1 (stereo not drawn)	none
Cc1ccc(CNC(=O)CCCn2nc(C)c3c(C)n(-c4ccccc4)nc3c2=O)cc1	none
CS(=O)(=O)Nc1ccc(C(=O)N2CC(=O)Nc3ccccc32)cc1	none
Cc1ccc(S(=O)(=O)Cc2cc(F)c([N+](=O)[O-])cc2[N+](=O)[O-])cc1	none
Nc1ccc(N(CCO)CCO)cc1	SENP8 block-1 65, SENP6 block 57 | SENP8 conf inactive | SENP6 conf inactive | SENP7 conf inactive | Casp3 SENP sel inactive | Luc interf inactive
O=C(Nc1cccc(O)c1)c1noc2c1CCc1ccccc1-2	SENP8 block-2 95.5, SENP6 block 97.2, SENP7 block 98.6 | SENP8 conf 94.5 | SENP6 conf 95.7 | SENP7 conf 102.5 | Casp3 SENP sel 93.5 | Luc interf 92.5
Cc1ccccc1NS(=O)(=O)c1c(C(=O)N2CCCCCC2)c(C)n(C)c1C	none
Cc1ccc2nc(C(C)(C)C)c(Cc3cccc(Cl)c3)n2c1	none (no result: SENP8 block-2, SENP6 block, SENP7 block)
COc1ccc(/C=N\Nc2ccccn2)c(OC)c1	SENP8 block-2 54, SENP6 block 55 | SENP8 conf inactive | SENP6 conf 62 | SENP7 conf 87 | Casp3 SENP sel 62 | Luc interf inactive
Cc1ccc(C(=O)/C=C/Nc2cccc(O)c2)cc1	SENP8 block-2 88, SENP6 block 93 | SENP8 conf inactive | SENP6 conf 93 | SENP7 conf 100 | Casp3 SENP sel 77 | Luc interf 78
Cc1cnc(C(=O)Nc2ccc(F)cc2)cn1	SENP6 block 60.9, SENP7 block 58.3 | SENP8 conf inactive | SENP6 conf inactive | SENP7 conf 73.6 | Casp3 SENP sel 81.2 | Luc interf inactive
COc1ccc(F)cc1S(=O)(=O)Nc1cc2c3c(c1)CCC(=O)N3CCC2	none
Cc1cccc(-c2nc(=S)c3c(o2)CCCC3)c1	SENP8 block-2 51.9, SENP6 block 61.8, SENP7 block 72.1 | SENP8 conf 52.3 | SENP6 conf inactive | SENP7 conf 75.7 | Casp3 SENP sel inactive | Luc interf 51.4
Nc1cc(C(=O)OCC(=O)NNC(=O)c2ccccc2)ccc1Cl	none
CN(C(=O)c1cccc(NC(=O)Cc2cccc(NC(=O)C3CCCN(C(=O)C4CCC4)C3)c2)c1)C1CCC1 (stereo not drawn)	none (no result: SENP8 block-2, SENP6 block, SENP7 block)
CCNC(=O)NC(=O)CSc1ccc(S(=O)(=O)N2CCOCC2)cn1	none
COc1ccccc1C(=O)NNC(=O)c1ccc(Br)o1	none
Oc1ccccc1-c1n[nH]c(-c2ccccc2O)n1	none (no result: SENP8 block-2, SENP6 block, SENP7 block)
CSc1ccc(NC(=O)Nc2cc(C)ccn2)cc1	SENP7 block 77.9 | SENP8 conf inactive | SENP6 conf inactive | SENP7 conf inactive | Casp3 SENP sel inactive | Luc interf inactive
COc1cccc(C(=O)Oc2ccc3ccc(O)cc3c2)c1	SENP6 block 68.7 (no result: SENP1 inh, SENP8 block-1) | SENP8 conf inactive | SENP6 conf 63.6 | SENP7 conf 80.0 | Casp3 SENP sel inactive | Luc interf inactive
O=C(N/N=C/c1ccncc1)c1ccccn1	none
O=C(/C=C/c1ccccc1)C1C(=O)c2ccccc2C1=O	none
Cc1ccnc(NS(=O)(=O)c2ccc(NC(=O)Cc3ccc(Br)cc3)cc2)n1	none
O=C(OCc1ccc(COC(=O)c2cccnc2Cl)cc1)c1cccnc1Cl	none
Cc1cc(C)n(/N=C/c2cc([N+](=O)[O-])ccc2O)c(=O)c1	none
CC(=O)Nc1ccc(NC(=O)CSc2nnc(NC(=O)c3cccc(F)c3)s2)cc1	SENP8 block-2 67.7, SENP6 block 76.7, SENP7 block 51.6 | SENP8 conf 61.6 | SENP6 conf 70.1 | SENP7 conf 91.1 | Casp3 SENP sel 81.5 | Luc interf inactive
O=C(Nc1ccc2ncccc2c1)c1cccc(Br)c1	SENP6 block 53.4 | SENP8 conf inactive | SENP6 conf inactive | SENP7 conf 65.0 | Casp3 SENP sel inactive | Luc interf inactive
Cc1ccsc1C=C1C(=O)c2ccccc2C1=O	SENP7 block 68.7 | SENP8 conf 74.4 | SENP6 conf 66.5 | SENP7 conf 78.8 | Casp3 SENP sel 69.1 | Luc interf inactive
O=C(COC(=O)c1cccc(O)c1)Nc1ccc(N2CCOCC2)cc1	none
CN(C)c1ccc(NC(=O)C[n+]2ccccc2)cc1	none
O=C(Nc1cccnc1)c1cc(-c2ccc3c(c2)OCO3)on1	SENP6 block 76.8, SENP7 block 95.7 | SENP8 conf inactive | SENP6 conf inactive | SENP7 conf 62.4 | Casp3 SENP sel 79.0 | Luc interf inactive
